Laboratory results: ChEMBL document CHEMBL1122702, “Radiohalogen-labeled imaging agents. 3. Compounds for measurement of brain blood flow by emission tomography” (J Med Chem, 1984)

Key:
Type in all cases: ADME, organism-based
Rattus norvegicus [1] = species on record: Rattus norvegicus; test: The distribution of the 131 I-labeled compound at 30 min was evaluated in rat brain as Percent of injected dose per gram in the organ; conditions: in vivo, 0.5 h
In short: (§1)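 Male Sprague-Dawley rats (200–300 g, free access to food and water), lightly ether-anesthetized and restrained, received a 0.2 mL saline tail-vein bolus of 10–20 μCi 131I-labeled compound. They were decapitated at the stated time, and organs were excised, weighed and gamma-counted. Percent injected dose was determined against a calibrated external standard made by serial dilution of the injectate. n = 1–4 rats.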

Rattus norvegicus [2] = species on record: Rattus norvegicus; test: The distribution of the 131 I-labeled compound at 30 min was evaluated in rat heart as Percent of injected dose in the total organ; conditions: in vivo, 0.5 h; in short: as §1
Rattus norvegicus [3] = species on record: Rattus norvegicus; test: The distribution of the 131 I-labeled compound at 30 min was evaluated in rat heart as Percent of injected dose per gram in the organ; conditions: in vivo, 0.5 h; in short: as §1
Rattus norvegicus [4] = species on record: Rattus norvegicus; test: The distribution of the 131 I-labeled compound at 30 min was evaluated in rat kidney as Percent of injected dose in the total organ; conditions: in vivo, 0.5 h; in short: as §1
Rattus norvegicus [5] = species on record: Rattus norvegicus; test: The distribution of the 131 I-labeled compound at 30 min was evaluated in rat kidney as Percent of injected dose per gram in the organ; conditions: in vivo, 0.5 h; in short: as §1
Rattus norvegicus [6] = species on record: Rattus norvegicus; test: The distribution of the 131 I-labeled compound at 30 min was evaluated in rat liver as Percent of injected dose in the total organ; conditions: in vivo, 0.5 h; in short: as §1
Rattus norvegicus [7] = species on record: Rattus norvegicus; test: The distribution of the 131 I-labeled compound at 30 min was evaluated in rat liver as Percent of injected dose per gram in the organ; conditions: in vivo, 0.5 h; in short: as §1
Rattus norvegicus [8] = species on record: Rattus norvegicus; test: The distribution of the 131 I-labeled compound at 30 min was evaluated in rat lung as Percent of injected dose per gram in the organ; conditions: in vivo, 0.5 h; in short: as §1
Rattus norvegicus [9] = species on record: Rattus norvegicus; test: The distribution of the 131 I-labeled compound at 5 min was evaluated in rat brain as Percent of injected dose in the total organ; conditions: in vivo; in short: as §1
Rattus norvegicus [10] = species on record: Rattus norvegicus; test: The distribution of the 131 I-labeled compound at 5 min was evaluated in rat brain as Percent of injected dose per gram in the organ; conditions: in vivo; in short: as §1
Rattus norvegicus [11] = species on record: Rattus norvegicus; test: The distribution of the 131 I-labeled compound at 5 min was evaluated in rat heart as Percent of injected dose in the total organ; conditions: in vivo; in short: as §1
Rattus norvegicus [12] = species on record: Rattus norvegicus; test: The distribution of the 131 I-labeled compound at 5 min was evaluated in rat heart as Percent of injected dose per gram in the organ; conditions: in vivo; in short: as §1
Rattus norvegicus [13] = species on record: Rattus norvegicus; test: The distribution of the 131 I-labeled compound at 5 min was evaluated in rat kidney as Percent of injected dose in the total organ; conditions: in vivo; in short: as §1
Rattus norvegicus [14] = species on record: Rattus norvegicus; test: The distribution of the 131 I-labeled compound at 5 min was evaluated in rat kidney as Percent of injected dose per gram in the organ; conditions: in vivo; in short: as §1
Rattus norvegicus [15] = species on record: Rattus norvegicus; test: The distribution of the 131 I-labeled compound at 5 min was evaluated in rat liver as Percent of injected dose in the total organ; conditions: in vivo; in short: as §1
Rattus norvegicus [16] = species on record: Rattus norvegicus; test: The distribution of the 131 I-labeled compound at 5 min was evaluated in rat liver as Percent of injected dose per gram in the organ; conditions: in vivo; in short: as §1
Rattus norvegicus [17] = species on record: Rattus norvegicus; test: The distribution of the 131 I-labeled compound at 5 min was evaluated in rat lung as Percent of injected dose per gram in the organ; conditions: in vivo; in short: as §1
Rattus norvegicus [18] = species on record: Rattus norvegicus; test: The distribution of the 131 I-labeled compound at 30 min was evaluated in rat blood as Percent of injected dose per gram in the organ; conditions: in vivo, 0.5 h; in short: as §1
Rattus norvegicus [19] = species on record: Rattus norvegicus; test: Ratio of distribution of the [131I]-labeled compound at 30 min in rat brain over uptake in blood; conditions: 0.5 h
In short: (§2)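 Male Sprague-Dawley rats (200–300 g, fed ad libitum), ether-anesthetized, got a tail-vein bolus of 0.2 mL saline containing 10–20 μCi 131I compound and were decapitated at the stated time. Organs were weighed and gamma-counted against a serially diluted external standard. Organ/blood ratio was calculated from % dose per gram of organ. Animal numbers per time point were 1–4.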

Rattus norvegicus [20] = species on record: Rattus norvegicus; test: Ratio of distribution of the [131I]-labeled compound at 30 min in rat heart over uptake in blood; conditions: other tissue, 0.5 h; in short: as §2
Rattus norvegicus [21] = species on record: Rattus norvegicus; test: Ratio of distribution of the [131I]-labeled compound at 30 min in rat kidney over uptake in blood; conditions: other tissue, 0.5 h; in short: as §2
Rattus norvegicus [22] = species on record: Rattus norvegicus; test: Ratio of distribution of the [131I]-labeled compound at 30 min in rat liver over uptake in blood; conditions: other tissue, 0.5 h; in short: as §2
Rattus norvegicus [23] = species on record: Rattus norvegicus; test: Ratio of distribution of the [131I]-labeled compound at 30 min in rat lung over uptake in blood; conditions: other tissue, 0.5 h; in short: as §2
Rattus norvegicus [24] = species on record: Rattus norvegicus; test: Ratio of distribution of the [131I]-labeled compound at 5 min in rat brain over uptake in blood; in short: as §2
Rattus norvegicus [25] = species on record: Rattus norvegicus; test: Ratio of distribution of the [131I]-labeled compound at 5 min in rat heart over uptake in blood; conditions: other tissue; in short: as §2
Rattus norvegicus [26] = species on record: Rattus norvegicus; test: Ratio of distribution of the [131I]-labeled compound at 5 min in rat kidney over uptake in blood; conditions: other tissue; in short: as §2
Rattus norvegicus [27] = species on record: Rattus norvegicus; test: Ratio of distribution of the [131I]-labeled compound at 5 min in rat liver over uptake in blood; conditions: other tissue; in short: as §2
Rattus norvegicus [28] = species on record: Rattus norvegicus; test: Ratio of distribution of the [131I]-labeled compound at 5 min in rat lung over uptake in blood; conditions: other tissue; in short: as §2
Rattus norvegicus [29] = species on record: Rattus norvegicus; test: The distribution of the 131 I-labeled compound at 5 min was evaluated in rat blood as Percent of injected dose per gram in the organ; conditions: in vivo; in short: as §1
Rattus norvegicus [30] = species on record: Rattus norvegicus; test: The distribution of the 131 I-labeled compound at 30 min was evaluated in rat brain as Percent of injected dose in the total organ; conditions: in vivo, 0.5 h; in short: as §1

| SMILES | Dose (Rattus norvegicus [1]) | Dose (Rattus norvegicus [2]) | Dose (Rattus norvegicus [3]) | Dose (Rattus norvegicus [4]) | Dose (Rattus norvegicus [5]) | Dose (Rattus norvegicus [6]) | Dose (Rattus norvegicus [7]) | Dose (Rattus norvegicus [8]) | Dose (Rattus norvegicus [9]) | Dose (Rattus norvegicus [10]) | Dose (Rattus norvegicus [11]) | Dose (Rattus norvegicus [12]) | Dose (Rattus norvegicus [13]) | Dose (Rattus norvegicus [14]) | Dose (Rattus norvegicus [15]) | Dose (Rattus norvegicus [16]) | Dose (Rattus norvegicus [17]) | Dose (Rattus norvegicus [18]) | Ratio (Rattus norvegicus [19]) | Ratio (Rattus norvegicus [20]) | further results |
| --- | --- | --- | --- | --- | --- | --- | --- | --- | --- | --- | --- | --- | --- | --- | --- | --- | --- | --- | --- | --- | --- |
| COc1cc(CC(C)NCC2CC2)c(OC)cc1I (stereo not given) | 0.19% | 0.23% | 0.3% | 1.7% | 0.77% | 8.9% | 0.97% | 2.4% | 0.62% | 0.33% | 0.71% | 0.91% | 2% | 1.1% | 3.9% | 0.55% | 7.8% | 0.09% | 2.1 | 3.3 | Ratio (Rattus norvegicus [21]): 8.6; Ratio (Rattus norvegicus [22]): 11; Ratio (Rattus norvegicus [23]): 26; Ratio (Rattus norvegicus [24]): 2.8; Ratio (Rattus norvegicus [25]): 7.6; Ratio (Rattus norvegicus [26]): 9.2; Ratio (Rattus norvegicus [27]): 4.5; Ratio (Rattus norvegicus [28]): 65; Dose (Rattus norvegicus [29]): 0.12%; Dose (Rattus norvegicus [30]): 0.35% |
| COc1cc(CC(C)N(C)Cc2ccccc2)c(OC)cc1I (stereo not given) | 0.05% | 0.21% | 0.19% | 1.3% | 0.52% | 7.6% | 0.62% | 0.7% | 0.29% | 0.15% | 1.2% | 1.1% | 1.8% | 0.63% | 12% | 0.8% | 0.75% | 0.09% | 0.09 | 2.1 | Ratio (Rattus norvegicus [21]): 5.8; Ratio (Rattus norvegicus [22]): 6.9; Ratio (Rattus norvegicus [23]): 7.8; Ratio (Rattus norvegicus [24]): 1.3; Ratio (Rattus norvegicus [25]): 9.2; Ratio (Rattus norvegicus [26]): 5.3; Ratio (Rattus norvegicus [27]): 6.7; Ratio (Rattus norvegicus [28]): 6.3; Dose (Rattus norvegicus [29]): 0.12%; Dose (Rattus norvegicus [30]): 0.1% |
| COc1cc(CC(C)NN)c(OC)cc1I (stereo not given) | 0.08% | 0.15% | 1.2% | 1.5% | 0.77% | 5% | 0.29% | 0.26% | 0.72% | 0.37% | 0.4% | 0.46% | 2.2% | 1.2% | 12% | 1.3% | 0.87% | 0.17% | 0.5 | 7.1 | Ratio (Rattus norvegicus [21]): 4.5; Ratio (Rattus norvegicus [22]): 1.7; Ratio (Rattus norvegicus [23]): 1.5; Ratio (Rattus norvegicus [24]): 1; Ratio (Rattus norvegicus [25]): 1.9; Ratio (Rattus norvegicus [26]): 3.3; Ratio (Rattus norvegicus [27]): 3.6; Ratio (Rattus norvegicus [28]): 2.4; Dose (Rattus norvegicus [29]): 0.36%; Dose (Rattus norvegicus [30]): 0.14% |
| COc1cc(CC(C)N)c(OC)cc1I (stereo not given) | 0.4% | 0.32% | 0.29% | 2.8% | 1.1% | 10% | 0.8% | 2.8% | 0.64% | 0.34% | 0.92% | 0.86% | 3.2% | 1.2% | 5.6% | 0.83% | 3.3% | 0.06% | 6.7 | 14 | Ratio (Rattus norvegicus [21]): 18; Ratio (Rattus norvegicus [22]): 13; Ratio (Rattus norvegicus [23]): 46; Ratio (Rattus norvegicus [24]): 4.7; Ratio (Rattus norvegicus [25]): 12; Ratio (Rattus norvegicus [26]): 17; Ratio (Rattus norvegicus [27]): 12; Ratio (Rattus norvegicus [28]): 47; Dose (Rattus norvegicus [29]): 0.07%; Dose (Rattus norvegicus [30]): 0.76% |
